Measured values taken from paper PMC9116722 (Cancer chemotherapy and pharmacology, 2022).

Assay: Adverse events
Assay type: in vivo, human
Conditions: BRCAmut and BRCAwt combined
How it was run: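 Patients with germline BRCA-mutated cancers, or BRCA-wildtype TNBC or platinum-refractory ovarian cancer, took oral drug continuously twice daily in 28-day cycles. There were nine dose levels from 50 to 500 mg BID under 3+3 escalation, run separately per cohort after the first DLT. Toxicities were graded by CTCAE v4.0, with DLTs assessed during cycle 1.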

SMILES: C[C@]1(c2nc3c(C(N)=O)cccc3[nH]2)CCCN1 [veliparib]
- Abdominal pain, Any Grade: 6 (6) number of patients (%)
- Abdominal pain, Grade 1: 3 (3) number of patients (%)
- Abdominal pain, Grade 2: 1 (1) number of patients (%)
- Abdominal pain, Grade 3: 2 (2) number of patients (%)
- Abdominal pain, Grade 4: 0 (0) number of patients (%)
- Alkaline phosphatase increased, Any Grade: 6 (6) number of patients (%)
- Alkaline phosphatase increased, Grade 1: 3 (3) number of patients (%)
- Alkaline phosphatase increased, Grade 2: 2 (2) number of patients (%)
- Alkaline phosphatase increased, Grade 3: 1 (1) number of patients (%)
- Alkaline phosphatase increased, Grade 4: 0 (0) number of patients (%)
- Anemia, Any Grade: 31 (32) number of patients (%)
- Anemia, Grade 1: 19 (19) number of patients (%)
- Anemia, Grade 2: 10 (10) number of patients (%)
- Anemia, Grade 3: 1 (1) number of patients (%)
- Anemia, Grade 4: 1 (1) number of patients (%)
- Anorexia, Any Grade: 20 (20) number of patients (%)
- Anorexia, Grade 1: 17 (17) number of patients (%)
- Anorexia, Grade 2: 3 (3) number of patients (%)
- Anorexia, Grade 3: 0 (0) number of patients (%)
- Anorexia, Grade 4: 0 (0) number of patients (%)
- Any adverse event, Any Grade: 92 (94) number of patients (%)
- Any adverse event, Grade 1: 86 (88) number of patients (%)
- Any adverse event, Grade 2: 54 (55) number of patients (%)
- Any adverse event, Grade 4: 3 (3) number of patients (%)
- Aspartate aminotransferase increased, Any Grade: 9 (9) number of patients (%)
- Aspartate aminotransferase increased, Grade 1: 8 (8) number of patients (%)
- Aspartate aminotransferase increased, Grade 2: 0 (0) number of patients (%)
- Aspartate aminotransferase increased, Grade 3: 1 (1) number of patients (%)
- Aspartate aminotransferase increased, Grade 4: 0 (0) number of patients (%)
- Constipation, Any Grade: 9 (9) number of patients (%)
- Constipation, Grade 1: 8 (8) number of patients (%)
- Constipation, Grade 2: 1 (1) number of patients (%)
- Constipation, Grade 3: 0 (0) number of patients (%)
- Constipation, Grade 4: 0 (0) number of patients (%)
- Diarrhea, Any Grade: 19 (19) number of patients (%)
- Diarrhea, Grade 1: 16 (16) number of patients (%)
- Diarrhea, Grade 2: 3 (3) number of patients (%)
- Diarrhea, Grade 3: 0 (0) number of patients (%)
- Diarrhea, Grade 4: 0 (0) number of patients (%)
- Dizziness, Any Grade: 9 (9) number of patients (%)
- Dizziness, Grade 1: 8 (8) number of patients (%)
- Dizziness, Grade 2: 1 (1) number of patients (%)
- Dizziness, Grade 3: 0 (0) number of patients (%)
- Dizziness, Grade 4: 0 (0) number of patients (%)
- Dry mouth, Any Grade: 8 (8) number of patients (%)
- Dry mouth, Grade 1: 8 (8) number of patients (%)
- Dry mouth, Grade 2: 0 (0) number of patients (%)
- Dry mouth, Grade 3: 0 (0) number of patients (%)
- Dry mouth, Grade 4: 0 (0) number of patients (%)
- Dysgeusia, Any Grade: 16 (16) number of patients (%)
- Dysgeusia, Grade 1: 16 (16) number of patients (%)
- Dysgeusia, Grade 2: 0 (0) number of patients (%)
- Dysgeusia, Grade 3: 0 (0) number of patients (%)
- Dysgeusia, Grade 4: 0 (0) number of patients (%)
- Dyspepsia, Any Grade: 6 (6) number of patients (%)
- Dyspepsia, Grade 1: 6 (6) number of patients (%)
- Dyspepsia, Grade 2: 0 (0) number of patients (%)
- Dyspepsia, Grade 3: 0 (0) number of patients (%)
- Dyspepsia, Grade 4: 0 (0) number of patients (%)
- Dyspnea, Any Grade: 5 (5) number of patients (%)
- Dyspnea, Grade 1: 2 (2) number of patients (%)
- Dyspnea, Grade 2: 1 (1) number of patients (%)
- Dyspnea, Grade 3: 1 (1) number of patients (%)
- Dyspnea, Grade 4: 1 (1) number of patients (%)
- Fatigue, Any Grade: 44 (45) number of patients (%)
- Fatigue, Grade 1: 33 (34) number of patients (%)
- Fatigue, Grade 2: 9 (9) number of patients (%)
- Fatigue, Grade 3: 2 (2) number of patients (%)
- Fatigue, Grade 4: 0 (0) number of patients (%)
- Headache, Any Grade: 9 (9) number of patients (%)
- Headache, Grade 1: 7 (7) number of patients (%)
- Headache, Grade 2: 1 (1) number of patients (%)
- Headache, Grade 3: 1 (1) number of patients (%)
- Headache, Grade 4: 0 (0) number of patients (%)
- Hyperglycemia, Any Grade: 10 (10) number of patients (%)
- Hyperglycemia, Grade 1: 9 (9) number of patients (%)
- Hyperglycemia, Grade 2: 1 (1) number of patients (%)
- Hyperglycemia, Grade 3: 0 (0) number of patients (%)
- Hyperglycemia, Grade 4: 0 (0) number of patients (%)
- Hyponatremia, Any Grade: 7 (7) number of patients (%)
- Hyponatremia, Grade 1: 7 (7) number of patients (%)
- Hyponatremia, Grade 2: 0 (0) number of patients (%)
- Hyponatremia, Grade 3: 0 (0) number of patients (%)
- Hyponatremia, Grade 4: 0 (0) number of patients (%)
- Hypophosphatemia, Any Grade: 8 (8) number of patients (%)
- Hypophosphatemia, Grade 1: 2 (2) number of patients (%)
